Shown are actives, neighbours in structure and some others; about 1.8% of the full set was active somewhere.
GalR3 antag = human GalR3 antagonism; O60755; HEK293 GalR3-CNG cAMP membrane potential fluorescence; galR3 body fused to GalR1 C-terminus; inhibition, % at 3 µM; 360,000 compounds, 0.44% hits;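 active = inhibition above the screen-wide average plus 3 SD, cut at about 13% in these data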;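 note: forskolin and galanin both at EC90 stimulate the cells; cAMP rise reported by CNG channel membrane potential dye signal; 0% = forskolin plus galanin with DMSO and 100% = forskolin alone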
Target sequence (O60755 1-299 limits assumed): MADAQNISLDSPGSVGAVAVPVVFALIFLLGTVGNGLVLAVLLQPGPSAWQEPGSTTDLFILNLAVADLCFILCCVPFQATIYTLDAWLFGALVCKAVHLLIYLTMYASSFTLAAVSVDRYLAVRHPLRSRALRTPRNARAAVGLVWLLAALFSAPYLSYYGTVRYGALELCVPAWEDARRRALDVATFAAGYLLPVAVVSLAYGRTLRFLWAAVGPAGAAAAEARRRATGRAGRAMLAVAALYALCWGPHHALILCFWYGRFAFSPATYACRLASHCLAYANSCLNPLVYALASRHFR
697 NFkB inh = lowers PMA/ionomycin-induced NF-kB signal in 697 B cells; AID 435022; inhibition, % at 4 µM; 697 B-cell NF-kB luciferase reporter, 16 h; 330,000 compounds, 0.33% hits; in the data active = inhibition above about 35%
NR2E3 ag-1 = NR2E3 (human) agonism. Q9Y5X4. GST-NR2E3/biotin-RetCOR TR-FRET, 1536-well. inhibition of corepressor binding, % at 4.78 µM. 320,000 compounds, 0.12% hits. AID 2300;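 active = percent inhibition above the cutoff of mean plus 3 SD of all tested compounds, set per screening campaign, cut at about 20% in these data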;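 note: 0% = DMSO wells and 100% = biotin wells as full block of FRET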
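Material – GST-tagged NR2E3 plus biotinylated RetCOR corepressor · Quantity – NR2E3 fusion 1.35 nM · Times – 5 h incubation at 4 °C · Medium – pH 7.5 Tris-based buffer · Technique – TR-FRET, Eu(K)-anti-GST donor, streptavidin-D2 acceptor, ex 340, em 617/671 nm · Benchmarks – high control biotin, low control 0.6% DMSO · Format – 1536-well plates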
Gli-Sufu block = antagonists of Gli-Sufu signaling; inhibition, % at 5 µM; 340,000 compounds, 0.74% hits; Sufu-KO-LIGHT fibroblasts, Gli luciferase reporter luminescence;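 active = inhibition above about 55%, limit read from the data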;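 note: 0% = DMSO-treated cells and 100% = wells with medium but no cells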
NR2E3 ag-2 = activates human NR2E3 receptor; Q9Y5X4; CHO-S Gal4-NCOR/VP16-NR2E3 two-hybrid, luciferase; inhibition of corepressor binding, % at 3.98 µM; 360,000 compounds, 0.35% hits; AID 602229;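 active = inhibition above the mean of all tested compounds plus 3 SD, cut at about 70% in these data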;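 note: 0% = DMSO with NR2E3 transfected cells and 100% = cells lacking NR2E3 construct; higher means lower luciferase signal from less NR2E3 corepressor binding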
Jurkat NFkB inh = inhibitors of the PMA/ionomycin-induced NF-kB reporter in Jurkat cells; PMA/ionomycin-induced NF-kB luciferase reporter, luminescence; inhibition, % at 4 µM; 330,000 compounds, 0.53% hits; AID 435003; in the data active = inhibition above about 50%
Gli antag conf = confirmation of Gli-SUFU pathway antagonists; AID 602428; 2,500 compounds, 40% hits; Sufu-KO-LIGHT cells, Gli luciferase reporter, luminescence; shares compounds with Gli-Sufu block; inhibition, % at 5 µM;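 active = mean inhibition at 5 µM reaching about 45%, limit read from the data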;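 note: plate controls were DMSO-treated cells for no effect and wells lacking cells for full effect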
Gli cytotox = counter-screen for Gli-SUFU antagonists: cytotoxicity | Sufu-KO-LIGHT cells cytotoxicity, ATP luminescence | 2,500 compounds, 32% hits | cytotoxicity, % at 5 µM | shares compounds with Gli-Sufu block | AID 651994;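 active = mean cytotoxicity at 5 µM above about 25%, limit read from the data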;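 note: cells exposed to compound overnight for roughly 16 to 18 hours; plate controls were DMSO wells with cells for no effect and medium without cells for full effect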
Wnt3a cs = counter-screen for Gli-SUFU antagonists: Wnt3a reporter inhibition; shares compounds with Gli-Sufu block; Wnt-LIGHT cells, Wnt3a-driven luciferase reporter, luminescence; inhibition, % at 6.25 µM; 2,500 compounds, 20% hits;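 active = mean inhibition above about 25%, limit read from the data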
* marks the source's active call; other numbers are inactive results; nt = no result given.

SMILES | GalR3 antag | 697 NFkB inh | NR2E3 ag-1 | Gli-Sufu block | NR2E3 ag-2 | Jurkat NFkB inh | Gli antag conf | Gli cytotox | Wnt3a cs
Cc1c(C(=O)N2CC[C@@H](N3CCC(O)CC3)[C@H](O)C2)[nH]c2ccc(Cl)cc12 | 0.6 | 0.3 | -2.4 | -16.9 | -6.4 | 1.9 | nt | nt | nt
Cc1[nH]c2ccccc2c1SCc1nnc(SCc2ccc(Cl)cc2)n1C | -3.5 | -5.7 | 2.7 | 50.7 | -21.0 | 1.5 | 23.9 | 3.5 | 43.0*
Cc1[nH]c2ccccc2c1[C@H]1[C@@H](CC#N)C1(C)C | -6.8 | 12.9 | 0.1 | 50.9 | 8.6 | -1.3 | 22.2 | 5.4 | -6.3
Cc1ccc(-c2noc(CSc3nnc(-c4ccncc4)n3-c3ccc(C)cc3)n2)cc1 | -9.4 | 18.4 | 2.4 | -1.8 | -11.5 | 14.9 | nt | nt | nt
CCCCn1c(CN(C)Cc2ccccc2)nc2c1c(=O)n(C)c(=O)n2C | -5.0 | -31.6 | -1.2 | 60.2* | 17.7 | 22.9 | 52.4* | 20.1 | 22.0
O=C(C=Cc1ccccc1)c1c[nH]c2ccccc2c1=O | -6.8 | nt | nt | -8.1 | -13.2 | nt | nt | nt | nt
CCOc1ccc2[nH]c3c(NCC(C)C)ncnc3c2c1 | nt | -13.9 | -0.1 | 9.1 | -24.9 | -6.3 | nt | nt | nt
CCN1/C(=C\C(=S)Nc2ccccc2)Sc2ccccc21 | -2.6 | -15.1 | -3.7 | 53.8 | -17.0 | -15.4 | 55.4* | 13.2 | -27.3
O=C(/C=C/c1ccc(Cl)cc1Cl)c1nc2ccccc2[nH]1 | -0.8 | -3.4 | 2.4 | 2.3 | -16.8 | -14.2 | nt | nt | nt
O=C(CN1C(=O)c2ccccc2S1(=O)=O)c1ccccc1 | -3.6 | 15.1 | -5.2 | 73.0* | -7.6 | -2.4 | 80.1* | 10.9 | 93.3*
COC(=O)C1=C(C)N(Cc2ccccc2C(F)(F)F)C(=NCc2ccc3c(c2)OCO3)NC1c1ccc(C(F)(F)F)cc1 (stereo not drawn) | -7.6 | nt | nt | nt | nt | nt | nt | nt | nt
O=C(CN1CCCN(Cc2ccc(F)cc2Cl)C1=O)NC1CCCCCCC1 | -7.0 | 12.5 | 4.1 | -8.0 | 13.2 | 12.7 | nt | nt | nt
CCCCOC(=O)/C=C/c1ccc(OC(=O)OC)c(OC(=O)OC)c1 | -1.8 | 16.5 | -3.2 | 61.9* | 8.0 | 3.1 | 45.6* | 11.4 | 36.8*
CCCc1nc(SCC(=O)Nc2nnc(CC)s2)c2c(=O)n(C)c(=O)n(C)c2n1 | -2.8 | -39.4 | 1.8 | 66.4* | -13.5 | 16.2 | 50.2* | 23.0 | 5.7
COc1ccc(C(CNC(=O)c2cc(S(=O)(=O)N3CCN(c4ccccc4)CC3)ccc2Cl)N(C)C)cc1 (stereo not drawn) | -8.3 | -16.7 | nt | 68.3* | 20.3 | 16.5 | 21.5 | 13.0 | -43.3
CCn1c(/C=C/N(C)c2ccccc2)[n+](CC)c2ccc(Cl)cc21 | -0.7 | -19.7 | 1.5 | 85.4* | -8.4 | 37.0 | 88.6* | 36.4* | 42.0*
COc1ccc(N(CC(=O)NC2CCCCCC2)S(=O)(=O)c2c(C)nn(C)c2C)cc1 | -3.4 | -2.7 | -2.2 | 50.6 | -39.6 | -7.6 | 8.6 | -6.1 | -34.2
O=S(=O)(NCc1cn2ccccc2n1)c1cccs1 | -6.4 | -9.3 | 2.6 | -9.9 | -63.0 | -20.1 | nt | nt | nt
CC(=O)NC(CCS(C)(=O)=O)C(=O)Nc1cc(C)ccc1C (stereo not drawn) | nt | 11.1 | 2.5 | 53.7 | -0.2 | 6.9 | 9.5 | 7.5 | -10.7
Cc1ccc(CS(=O)(=O)CCC(=O)NCc2ccccc2Cl)cc1 | -6.4 | 9.1 | 0.8 | 53.2 | 1.4 | -11.3 | 8.2 | 22.4 | -16.4
CC1CC(C)CN(CCCNC(=O)c2ccc3c(c2)N(Cc2ccccc2)C(=O)c2ccccc2S3=O)C1 (stereo not drawn) | -11.3 | -45.6 | -0.9 | 26.5 | 3.8 | -23.7 | nt | nt | nt
O=C(COc1ccc(Cl)cc1Cl)NC(=S)N1CCCc2ccccc21 | -0.3 | -58.8 | -0.7 | 53.1 | -10.7 | -30.1 | 14.3 | 22.0 | 17.1
CN(Cc1cnc2nc(N)nc(N)c2n1)c1ccc(C(=O)NC(CCC(=O)O)C(=O)O)c2ccccc12 (stereo not drawn) | 3.3 | nt | nt | 57.9* | 29.9 | nt | 37.7 | 29.4* | 2.5
CCCCCCCCCCOC(=O)C[N+](C)(C)C/C=C(/C)Cl | -1.3 | -19.2 | 2.7 | 63.4* | 6.1 | 9.9 | 69.5* | 26.6* | 35.2*
C[C@H](O)[C@@H]1CN2CCc3c([nH]c4c(-c5ccccc5)cccc34)[C@@H]2C[C@@H]1N(C)C(=O)NC1CCCCC1 | -3.2 | nt | nt | nt | nt | nt | nt | nt | nt

High-throughput results deposited in PubChem by several laboratories.
